From PubChem BioAssay
NR2E3 ag-1 = activates human photoreceptor nuclear receptor NR2E3 | GST-NR2E3/biotin-RetCOR TR-FRET, 1536-well | inhibition of corepressor binding, % at 4.78 µM | 320,000 tested, 0.12% active;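 active = percent inhibition above the cutoff of mean plus 3 SD of all tested compounds, set per screening campaign, cut at about 20% in these data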;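 also: 0% = DMSO wells and 100% = biotin wells as full block of FRET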
Target sequence (Q9Y5X4 whole entry, looked up): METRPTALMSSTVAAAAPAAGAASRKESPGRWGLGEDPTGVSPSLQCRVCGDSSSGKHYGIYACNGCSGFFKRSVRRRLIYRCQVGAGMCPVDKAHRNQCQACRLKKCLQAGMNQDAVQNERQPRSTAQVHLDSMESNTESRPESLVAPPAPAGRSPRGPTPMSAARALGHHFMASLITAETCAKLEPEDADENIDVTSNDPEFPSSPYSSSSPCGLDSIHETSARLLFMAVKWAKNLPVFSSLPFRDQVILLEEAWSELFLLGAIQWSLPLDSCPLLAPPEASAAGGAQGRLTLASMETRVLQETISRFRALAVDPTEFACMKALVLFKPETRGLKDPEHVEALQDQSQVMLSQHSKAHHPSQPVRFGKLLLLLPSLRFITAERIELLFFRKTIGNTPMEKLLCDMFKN
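Material: NR2E3–RetCOR corepressor complex | Quantity: 1.35 nM GST-tagged NR2E3 final | Schedule: 5 h at 4 °C | Replication: Singlicate compound wells | Reagent: RetCOR corepressor, biotinylated, 7 nM | Controls: Biotin wells as high control, 0.6% DMSO wells as low control | Signal: TR-FRET, Eu(K)-anti-GST donor, streptavidin-D2 acceptor, ex 340, em 617/671 nm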
HIV Env fusion = inhibitors of HIV Env-mediated cell fusion | inhibition, % at 12.3 µM | HeLa-JRFL Env/CEM21 cell fusion, luciferase | 360,000 tested, 1.1% active;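 active = mean replicate inhibition score of at least 50 and every replicate individually at or above 50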;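 also: 0% = plate neutral controls and 100% = maraviroc near 300 nM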
FXN GAA850 act = activators of GAA850 frataxin (FXN) promoter; HEK293 lucGAA850 FXN promoter luciferase reporter, 24 h; percent of 10 µM SAHA response; 360,000 tested, 0.56% active; activation, % at 6 µM; AID 540364;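 active = activation above the average of all compounds screened plus 3 SD, cutoff fixed separately per campaign, cut at about 7.5% in these data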;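 also: 0% = DMSO wells and 100% = 10 µM SAHA wells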
GalR3 antag = antagonists of human GalR3 | O60755 | HEK293 GalR3-CNG cAMP membrane potential fluorescence; galR3 body fused to GalR1 C-terminus | inhibition, % at 3 µM | 360,000 tested, 0.44% active | AID 651719;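 active = inhibition above the screen-wide average plus 3 SD, cut at about 13% in these data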;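 also: forskolin and galanin both at EC90 stimulate the cells; cAMP rise reported by CNG channel membrane potential dye signal; 0% = forskolin plus galanin with DMSO and 100% = forskolin alone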
Target sequence (O60755 1-299 limits assumed): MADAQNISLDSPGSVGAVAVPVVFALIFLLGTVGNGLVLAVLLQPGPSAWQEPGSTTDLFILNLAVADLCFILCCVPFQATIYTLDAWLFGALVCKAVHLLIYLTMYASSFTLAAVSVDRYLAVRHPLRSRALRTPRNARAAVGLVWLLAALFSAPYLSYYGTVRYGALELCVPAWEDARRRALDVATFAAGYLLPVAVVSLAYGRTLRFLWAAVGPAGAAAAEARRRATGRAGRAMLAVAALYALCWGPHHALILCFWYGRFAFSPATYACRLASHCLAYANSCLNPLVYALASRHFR
V-ATPase pH = alters yeast V-ATPase proton transport | response, % at 10 µM | 350,000 tested, 0.37% active | S. cerevisiae, pHLuorin cytosolic pH fluorescence; in the data active = response mostly above about 7.3%, no sharp cut-off; inactive = mostly below about 5.4%; also: actives read high
NR2E3 ag-2 = human photoreceptor-specific nuclear receptor agonism | CHO-S Gal4-NCOR/VP16-NR2E3 two-hybrid, luciferase | 360,000 tested, 0.35% active | inhibition of corepressor binding, % at 3.98 µM;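 active = inhibition above the mean of all tested compounds plus 3 SD, cut at about 70% in these data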;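 also: 0% = DMSO with NR2E3 transfected cells and 100% = cells lacking NR2E3 construct; higher means lower luciferase signal from less NR2E3 corepressor binding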
The depositor's hits bear a star; x = no result given; [ ] = remark or other dose. Only some compounds are listed: those with a hit (about 2.2% of all), similar ones and a draw of the others.

SMILES	NR2E3 ag-1	HIV Env fusion	FXN GAA850 act	GalR3 antag	V-ATPase pH	NR2E3 ag-2
C[C@@H]1CN([C@@H](C)CO)S(=O)(=O)c2ccc(-c3ccccc3)cc2O[C@H]1CN(C)Cc1ccncc1	x	34.7[16.7 µM]	x	x	x	x
COc1cccc(S(=O)(=O)N[C@@H]2CC[C@H](CCN)O[C@H]2CO)c1	x	65.6*[16.7 µM]	x	x	x	x
CC(C)C#Cc1ccc2c(c1)O[C@@H](CN(C)C(=O)c1cccnc1)[C@@H](C)CN([C@H](C)CO)S2(=O)=O	x	23.5[16.7 µM]	x	x	x	x
CC(C)NC(=O)Nc1ccc2c(c1)C(=O)N([C@@H](C)CO)C[C@H](C)[C@H](CN(C)C(=O)CCC(F)(F)F)OCCCC[C@@H](C)O2	x	-11.1[16.7 µM]	x	x	x	x
Cc1nccn1CCCNC(=O)c1nc(Cn2cc([N+](=O)[O-])cn2)no1	-0.4	-7.3	2.6	12.7*	3.9	-12.9
O=C(NCC[C@@H]1CC[C@H](NC(=O)C2CCCCC2)[C@@H](CO)O1)c1cc(Cl)cc(Cl)c1	x	5.7[16.7 µM]	x	x	x	x
C[C@H](CO)N1C[C@H](C)[C@H](CN(C)Cc2ccc(C(=O)O)cc2)OCCCC[C@H](C)Oc2ccc(NC(=O)CCC(F)(F)F)cc2C1=O	x	4.2[16.7 µM]	x	x	x	x
O=C(NC1CCCCC1)N[C@H]1CC[C@@H](CCNS(=O)(=O)c2ccc(F)cc2)O[C@@H]1CO	x	8.3[16.7 µM]	x	x	x	x
COc1cc2c(cc1OC)C(c1c(-c3c(Cl)cccc3Cl)noc1C)=NCC2	x	-9.5	-2.8	-3.0	-0.7	-48.7
CC1NC(=O)NC1CCCCC(=O)O (stereo not drawn)	0.2	x	-1.1	-2.1	-0.6	-26.6
CCC(C)OC(=O)C[N+](C)(C)CCOC1CC2CCC1(C)C2(C)C (stereo not drawn)	-0.4	66.0*	2.5	-4.2	-2.1	-32.4
COc1ccc(C(=O)NCc2ccccc2CN2CCCC2)cc1S(=O)(=O)N1CCOCC1	x	61.9*	-1.5	3.2	1.2	5.3
Cc1cc(N2CCC(C(=O)N3CCN(c4cccc(C)c4C)CC3)CC2)n2ncnc2n1	0.4	67.1*	0.7	-8.4	-3.1	5.7
CC(=C/c1ccccc1)/C=N/n1c(C)n[nH]c1=S	-1.1	59.2*	3.5	-10.4	2.4	-35.6
NC(N)=NC(=O)c1nc(Cl)c(N2CCCCCC2)nc1N	3.5	61.7*	2.9	-3.0	-1.2	-48.2
COc1ccc(S(=O)(=O)Nc2ccc3c(c2)C(=O)N([C@@H](C)CO)C[C@H](C)[C@H](CN(C)C(=O)Nc2ccc(C(F)(F)F)cc2)O3)cc1	x	-40.1[16.7 µM]	x	x	x	x
C[C@@H]1CCCCO[C@@H](CN(C)C(=O)Cc2ccccc2)[C@H](C)CN([C@@H](C)CO)C(=O)c2cc(NC(=O)c3ccccc3)ccc2O1	x	-20.3[16.7 µM]	x	x	x	x
CC(=O)c1c(C)nc2ccc(Br)cc2c1-c1ccccc1	2.2	8.6	1.5	-7.9	2.3	-12.2
CN(CC(=O)NCCc1ccc(Cl)cc1)S(=O)(=O)c1ccc2c(c1)c(=O)n(C)c(=O)n2C	4.1	-3.4	-1.9	0.2	-4.3	5.8
COc1cc2c(cc1OC)C(c1c(Cl)cccc1Cl)=NCC2	x	60.4*	x	-4.7	x	-14.2
Cc1noc(C)c1NC(=O)N(C)C[C@@H]1OCCCC[C@H](C)Oc2ccc(N(C)C)cc2C(=O)N([C@H](C)CO)C[C@@H]1C	x	-15.0[16.7 µM]	x	x	x	x
CCCCN(CC)c1nc(-c2ccncc2)nc2ccccc12	-1.0	64.1*	3.5	-1.8	-0.6	-11.1
Oc1ccc(-c2nc(-c3ccc(F)cc3)c(-c3ccncc3)[nH]2)cc1	3.3	57.1*	-1.1	-5.2	-1.2	18.6
N#C[C@H]1[C@@H](c2ccccc2/C=C/c2ccccc2)[C@@H](CO)N1S(=O)(=O)c1cccc(F)c1	x	58.3*[16.7 µM]	x	x	x	x
C[C@@H]1CCCCO[C@H](CN(C)Cc2ccccc2)[C@@H](C)CN([C@H](C)CO)C(=O)c2cc(NC(=O)Nc3ccc(C(F)(F)F)cc3)ccc2O1	x	4.0[16.7 µM]	x	x	x	x
SMILES	NR2E3 ag-1	HIV Env fusion	FXN GAA850 act	GalR3 antag	V-ATPase pH	NR2E3 ag-2
C[C@H]1CN([C@@H](C)CO)C(=O)c2cc(NC(=O)C3CC3)ccc2O[C@H]1CN(C)S(=O)(=O)c1ccc(F)cc1	x	11.0[16.7 µM]	x	x	x	x
O=C(CCCOc1ccccc1)Nc1cccnc1	-1.5	1.2	2.1	-5.0	7.0	-11.3
CCS(=O)(=O)NCC[C@@H]1CC[C@@H](NC(=O)C2CCCC2)[C@H](CO)O1	x	-21.1[16.7 µM]	x	x	x	x
COC(=O)C1=C(C)N(Cc2cccc(C(F)(F)F)c2)C(=NCc2ccc(OC)cc2)NC1c1ccc(F)cc1 (stereo not drawn)	x	2.1	x	-2.1	x	x
C[C@H](CO)N1C[C@H](C)[C@@H](CN(C)CC2CCCCC2)Oc2ccc(NC(=O)CCC(F)(F)F)cc2C1=O	x	-0.5[16.7 µM]	x	x	x	x
CC(C)c1ccc(/C=N/Nc2ccc(C(=O)O)cc2)cc1	3.0	65.5*	-5.5	-4.3	3.3	-0.6
COc1ccc(Cl)cc1NC(=O)Nc1cnccn1	1.6	70.8*	2.0	-0.3	1.0	-21.6
Cc1noc(C)c1S(=O)(=O)Nc1cccc2c1O[C@@H](CN(C)CC1CC1)[C@@H](C)CN([C@H](C)CO)C2=O	x	-3.6[16.7 µM]	x	x	x	x
c1ccc(-c2cn(-c3ccccc3)c3[n+]2CCS3)cc1	-0.9	29.3	0.9	0.5	2.3	-31.8
O=C(C[C@@H]1C=C[C@H](NC(=O)NC2CCCC2)[C@H](CO)O1)NCc1ccc(F)cc1	x	-0.2[16.7 µM]	x	x	x	x
CC(C)CC(COCc1cccc(C(F)(F)F)c1)N1CCN(C(=O)c2cccc(C(F)(F)F)c2)CCC1=O (stereo not drawn)	4.7	66.7*	3.7	-6.5	-1.6	-14.9
O=C(NCCCn1ccnc1)c1cccc(S(=O)(=O)N2CCCCCC2)c1	-2.6	18.9	1.2	-4.1	-2.2	0.1
Cc1cccc([C@@H]2[C@@H]3C(=O)N(Cc4ccccc4)C(=O)[C@@H]3[C@]3(CC(C)C)C(=O)N(c4cccc(Cl)c4)C(=O)N23)c1	1.1	55.4*	-1.5	-3.8	-4.3	-6.5
CCc1ccc(C(C)NC(=S)NC2CCCCC2)cc1 (stereo not drawn)	x	x	-1.6	x	2.2	27.1
Cc1ccc(-c2ccc(=O)[nH]n2)cc1	1.6	56.1*	1.8	1.3	-0.2	-22.7
